Compound activity (PubChem BioAssay)
Most compounds without a hit are left out; they make up all but 6.7% or so of the library.
T cruzi inh: inhibitors of intracellular T. cruzi growth, primary screen, luminescence, NIH3T3 host cells; actives 1.4% (n = 300,000); AID 1885, 2009; T. cruzi beta-gal in NIH3T3, 90 h; inhibition, % (concentration not given with the values);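 active = mean inhibition across valid replicates above about 55%, limit read from the data; inconclusive = mean below that limit but half or more replicates reach it; inactive = mean below it, under half of replicates reach it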;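 note: signal also drops with host cell toxicity which is not excluded here; higher percent means less beta-gal luminescence so fewer parasites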
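Test system: β-gal T. cruzi (Tulahuen C4) inside NIH/3T3 cells / Quantity: 5,000 cells/well / Measured by: luminescence from GalScreen with 0.05% NP40, read after 60 min / Medium: DMEM plus 2% FBS / Measure: parasite load inhibition, % / Reagent: Tulahuen C4 trypomastigotes, 5000/well / Schedule: co-culture of at least 90 h after 3 h attachment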
CHOP inhibitor: inhibitors of CHOP promoter induction, primary screen, cell-based, unfolded protein response, luciferase reporter; inhibition, % at 10 µM; CHO-K1 CHOP-promoter luciferase, tunicamycin-induced, 15-18 h; actives 3.8% (n = 220,000);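 active = compounds that reduced the stress-induced luciferase reporter signal by more than about 70% of percent inhibition, limit read from the data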
Beta apoptosis: inhibitors of cytokine-induced beta cell apoptosis, primary screen, luminescence | INS-1E cytokine-induced death, ATP luminescence, 48 h; percent of positive-control rescue, neutral wells zero | protection from apoptosis, % (test concentration not listed) | actives 0.8% (n = 300,000);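 active = Every replicate reaches about 75%, or at least half do and their mean reaches it too, limit read from the data; inconclusive = At least half of replicates reach the limit but their mean does not; inactive = Under half of replicates reach the limit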;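 note: higher means more ATP so stronger rescue from cytokine killing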
CSC inhib: cancer stem cell viability inhibitors, primary screen, luminescence; cancer stem cell-like cells viability; inhibition, % at 7.5 µM; actives 1.1% (n = 300,000); in the data active = inhibition above about 75%; inconclusive = no clear call, values can overlap the other calls; tested in HMLE shEcad cells
NR3A LBD binder: binders of NR3A ligand-binding domain, primary screen, biophysical, differential scanning fluorimetry, uHTS. Tm shift relative to glycine control, % at 25 µM. NR3A LBD differential scanning fluorimetry, Tm shift; 0% = protein alone, 100% = glycine-bound protein. Glutamate receptor ionotropic, NMDA 3A (GRIN3A) ligand-binding domain. actives 2.5% (n = 340,000). AID 1259313, 2017;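 active = melting temperature shift of at least 10% of the positive control shift, at one fixed dose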
PREPL inh: PREPL enzyme inhibitors, primary screen, biochemical, fluorescence polarization | recombinant PREPL, fluorescence polarization activity-based probe | inhibition, % at 5.96 µM | actives 0.68% (n = 320,000) | AID 2751, 2010; in the data active = inhibition above about 43%
Target sequence (Q4J6C6 whole entry, looked up): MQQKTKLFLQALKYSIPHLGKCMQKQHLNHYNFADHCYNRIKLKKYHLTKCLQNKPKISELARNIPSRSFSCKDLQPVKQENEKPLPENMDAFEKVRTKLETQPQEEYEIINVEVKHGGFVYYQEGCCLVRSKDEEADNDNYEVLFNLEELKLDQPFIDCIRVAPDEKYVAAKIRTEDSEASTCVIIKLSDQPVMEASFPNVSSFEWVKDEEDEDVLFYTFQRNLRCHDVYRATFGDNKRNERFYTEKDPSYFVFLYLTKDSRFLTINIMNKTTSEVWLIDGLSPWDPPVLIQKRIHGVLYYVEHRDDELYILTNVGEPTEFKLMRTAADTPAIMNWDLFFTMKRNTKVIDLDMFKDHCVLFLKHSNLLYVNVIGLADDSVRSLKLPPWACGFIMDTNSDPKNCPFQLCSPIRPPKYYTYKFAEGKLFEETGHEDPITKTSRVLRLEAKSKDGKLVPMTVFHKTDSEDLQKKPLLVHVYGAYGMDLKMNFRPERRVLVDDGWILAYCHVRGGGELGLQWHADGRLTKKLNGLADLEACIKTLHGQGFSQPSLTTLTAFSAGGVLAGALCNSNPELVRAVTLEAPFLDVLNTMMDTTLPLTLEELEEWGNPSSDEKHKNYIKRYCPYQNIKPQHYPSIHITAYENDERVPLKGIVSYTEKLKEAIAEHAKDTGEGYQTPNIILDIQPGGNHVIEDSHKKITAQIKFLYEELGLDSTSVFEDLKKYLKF
CHOP inh conf: retest of CHOP induction inhibitors, confirmation, cell-based | shares compounds with CHOP inhibitor | CHO-CHOP promoter luciferase reporter, tunicamycin-induced, luminescence | inhibition, % at 10 µM | actives 45% (n = 2,100);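 active = mean of three repeat readings of reporter signal inhibition above a set limit, cut at about 70% in these data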
Each line names hits and unclear results; the compound was inactive in the other large screens (follow-up assays come after a bar, where shown).

CC(=O)Oc1cccc(/C=c2\sc3nc(-c4ccco4)nn3c2=O)c1	CHOP inhibitor 106.5 (no result: CSC inhib) | CHOP inh conf inactive
CN1c2ccccc2C(C)(C)C12CC(c1cccc(S(=O)(=O)N3CCCC3)c1)=NO2 (centres undefined)	none
NC(=O)CC(NC(=O)Cc1cccc2ccccc12)c1ccc(NC2CCCCC2)c([N+](=O)[O-])c1 (centres undefined)	CHOP inhibitor 105.0, CSC inhib inconclusive | CHOP inh conf inactive
COc1ccc(-n2cccc2/C=C2\C(=N)N3N=C(c4ccco4)SC3=NC2=O)cc1	CHOP inhibitor 102.4 | CHOP inh conf inactive
N#C/C(=C\c1ccc(OC(=O)c2ccc(Br)s2)cc1)c1nc2ccccc2[nH]1	CHOP inhibitor 100.0, NR3A LBD binder 25.5 (no result: T cruzi inh) | CHOP inh conf inactive
O=C(C=Cc1ccccc1Cl)c1ccccc1	none (no result: T cruzi inh, CHOP inhibitor, Beta apoptosis, CSC inhib, PREPL inh)
O=C(CN1C(=O)NC2(CCCC2)C1=O)N1CCN(S(=O)(=O)c2ccccc2Br)CC1	none (no result: CHOP inhibitor)
Clc1ccc2ncc(-c3nnnn3-c3ccccc3)c(-c3ccccc3)c2c1	CHOP inhibitor 106.8 | CHOP inh conf inactive
O=[N+]([O-])c1ccc(Cl)c(/C=N/n2c(COc3ccccc3)n[nH]c2=S)c1	none
Nc1nonc1-c1noc(COc2ccccc2Cl)n1	none
CCCCCCN1C=CC=C/C1=C\C=C(C#N)C#N	none
CCOC(=O)C1=C(O)/C(=C/c2ccc(CNC(=O)C(=O)Nc3ccc(C)cc3)o2)N=C1C	CHOP inhibitor 105.7 | CHOP inh conf 109.0
Cc1ccc(-c2nc(C(Cl)Cl)c3ccccc3n2)cc1	CHOP inhibitor 103.1, Beta apoptosis 93.7, CSC inhib 132.2 | CHOP inh conf 100.3
C=CCC1(C)C(=O)N(c2ccccc2)c2ccccc21 (centres undefined)	none
Cn1c(=O)n(CCOc2ccc(Cl)cc2Cl)c2ccccc21	CHOP inhibitor 97.7 | CHOP inh conf 71.2
COc1ccc(-c2c[n+](CC(=O)c3cccs3)c3n2CCC3)cc1	none (no result: Beta apoptosis)
CN(C)c1ccc(C(CNS(=O)(=O)c2ccc(F)cc2)c2c[nH]c3ccccc23)cc1 (centres undefined)	CHOP inhibitor 107.0, NR3A LBD binder 15.9 | CHOP inh conf inactive
CCOC(=O)c1sc(NC(=O)CSc2nnnn2-c2ccc(C)cc2C)nc1C	CHOP inhibitor 100.2 | CHOP inh conf inactive
O=C(N/N=C/C1CC2C=CC1C2)c1ccccc1O (centres undefined)	T cruzi inh inconclusive
CC(C)CCC1(CCO)C(=O)N=C(N)NC1=O (centres undefined)	none (no result: T cruzi inh, CHOP inhibitor, Beta apoptosis, CSC inhib, PREPL inh)
O=C1C(N2CCOCC2)=C(n2nnc3ccccc32)C(=O)c2ccccc21	T cruzi inh inconclusive, Beta apoptosis 120.2, CSC inhib 109.8 (no result: CHOP inhibitor) | CHOP inh conf 94.7
O=C(COC(=O)C1C2CC3OC(=O)C1C3C2)Nc1cccc(Cl)c1 (centres undefined)	none (no result: CHOP inhibitor)
CCc1ccc(-c2cc(C(=O)N3N=C(C(F)F)CC3(O)C(F)F)c3ccccc3n2)cc1 (centres undefined)	T cruzi inh 59.0, CHOP inhibitor 110.3, CSC inhib 88.7, NR3A LBD binder 21.6 | CHOP inh conf 112.8
COc1ccc2nc(/N=C/c3c(C)[nH]n(-c4ccc(C)cc4)c3=O)sc2c1	none
Cc1nnc(SCc2ccc(CSc3nnc(C)c(=O)[nH]3)cc2)[nH]c1=O	none
Cc1ccc(C(=O)CCC(=O)Nc2cccc(C(F)(F)F)c2)cc1	CHOP inhibitor 101.6 (no result: CSC inhib) | CHOP inh conf inactive
O=Nc1c(O)n(Cc2ccc(Cl)cc2)c2ccccc12	none
Cc1cc(C)c(C(=O)N2CCC(N3CCC(C(=O)NC(C)C)CC3)CC2)o1	none (no result: CHOP inhibitor)
CC(C)c1ccc(C2C3CSCC=C3C(C#N)=C(N)C2(C#N)C#N)cc1 (centres undefined)	CHOP inhibitor 106.5 (no result: NR3A LBD binder) | CHOP inh conf 122.5
Cc1ccc(C)c(NC(=S)NC(NC(=O)Cc2ccccc2)C(Cl)(Cl)Cl)c1 (centres undefined)	CHOP inhibitor 103.1, NR3A LBD binder 20.3 | CHOP inh conf inactive
COc1ccc(C(=O)C(C)OC(=O)COc2ccccc2)cc1 (centres undefined)	none (no result: T cruzi inh, CHOP inhibitor)
O=C(CN1C(=O)CSc2ncccc21)Nc1cccc(Cl)c1	none (no result: CHOP inhibitor)
N#C/C(=C\c1ccc(OC(=O)c2ccc(Cl)s2)cc1)c1nc2ccccc2[nH]1	CHOP inhibitor 107.3 | CHOP inh conf inactive
O=C(Nc1ccc(F)cc1)Nc1nnc(-c2ccco2)s1	CHOP inhibitor 96.3 | CHOP inh conf inactive
NC(=O)CC(NC(=O)Cc1cccc2ccccc12)c1ccc(NCCOc2ccccc2)c([N+](=O)[O-])c1 (centres undefined)	CHOP inhibitor 101.4, CSC inhib inconclusive | CHOP inh conf 111.5
CCc1nnc(SCC(=O)NC2CCCCC2)nc1CC	none (no result: CSC inhib)
COc1cccc(CC2(CO)CCCN(Cc3ccc(OC)c(C)c3OC)C2)c1 (centres undefined)	none (no result: CHOP inhibitor)
O=C(CCC(=O)c1ccc(Br)cc1)Nc1cccc(C(F)(F)F)c1	CHOP inhibitor 108.0 (no result: CSC inhib) | CHOP inh conf inactive
O=C1NC(=S)SC1=C1CCCC1	none
CCC(C)[C@H](NC(=O)[C@@H]1Cc2ccccc2CN1)C(=O)Nc1ccc2c(c1)OCO2 (some centres undefined)	none (no result: CHOP inhibitor)
CCn1cc([N+](=O)[O-])c(C(=O)N2N=C(c3ccc(Cl)c(Cl)c3)CC2c2ccccc2O)n1 (centres undefined)	CHOP inhibitor 100.6 | CHOP inh conf 77.9
CCNc1nc(NCC)n2c(SCC(=O)Nc3cccc(Cl)c3)nnc2n1	none (no result: CHOP inhibitor)
CCc1nc2sc3c(c2c(=O)n1N)CC(C)(C)OC3	none
CCOC(=O)CSC1=NC(=O)/C(=C\c2ccc(OC(C)=O)cc2)S1	CHOP inhibitor 106.4 | CHOP inh conf inactive
Cc1ccc(C)c(-n2nnnc2Sc2nnnn2-c2ccccc2)c1	none (no result: CHOP inhibitor, Beta apoptosis) | CHOP inh conf inactive
Cc1cc(Cl)ccc1OCc1n[nH]c(=S)n1C1CCCCC1	CHOP inhibitor 102.9 | CHOP inh conf 119.2
O=C(Nc1cc(SCCO)cc([N+](=O)[O-])c1)c1ccc(Br)o1	none
Cc1ccc2nsnc2c1NC(=O)c1ccc(-c2cc(Cl)ccc2Cl)o1	CHOP inhibitor 100.6 | CHOP inh conf inactive
